Assay results: ChEMBL document CHEMBL3352487, “Synthesis, antibacterial activity, and biological evaluation of formyl hydroxyamino derivatives as novel potent peptide deformylase inhibitors against drug-resistant bacteria” (Eur J Med Chem, 2014)
Values after ≈ are worked out from the molar mass of the structure shown.

How the values were obtained:
Assay type in all cases: functional
Staphylococcus aureus [1] = assay: Antimicrobial activity against Staphylococcus aureus isolate RN4220 pmz1 after 24 hrs by broth microdilution method; conditions: isolate RN4220 pmz1, 24 h
Procedure, shortened: (§1)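 Broth microdilution following NCCLS M7-A4, using ATCC strains and clinical isolates from a provincial hospital.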

Staphylococcus aureus [2] = assay: Antimicrobial activity against Staphylococcus aureus isolate 306 after 24 hrs by broth microdilution method; conditions: isolate 306, 24 h
Procedure, shortened: (§2)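 Broth microdilution following NCCLS M7-A4; ATCC strains and clinical isolates from a provincial hospital.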

Staphylococcus aureus [3] = assay: Antimicrobial activity against Staphylococcus aureus isolate 929003 after 24 hrs by broth microdilution method; conditions: isolate 929003, 24 h; procedure, shortened: as §2
Staphylococcus aureus [4] = assay: Antimicrobial activity against Staphylococcus aureus isolate Ealing 23 after 24 hrs by broth microdilution method; conditions: isolate Ealing 23, 24 h; procedure, shortened: as §1
Staphylococcus aureus [5] = assay: Antimicrobial activity against Staphylococcus aureus isolate 934324 after 24 hrs by broth microdilution method; conditions: isolate 934324, 24 h; procedure, shortened: as §2
Staphylococcus aureus [6] = assay: Antimicrobial activity against Staphylococcus aureus isolate Smith ATCC 13709 after 24 hrs by broth microdilution method; conditions: isolate Smith ATCC 13709, 24 h; procedure, shortened: as §1
Staphylococcus aureus [7] = assay: Antimicrobial activity against Staphylococcus aureus isolate NEQAS 4158 after 24 hrs by broth microdilution method; conditions: isolate NEQAS 4158, 24 h; procedure, shortened: as §2
Staphylococcus aureus [8] = assay: Antimicrobial activity against Staphylococcus aureus isolate RN1024 after 24 hrs by broth microdilution method; conditions: isolate RN1024, 24 h; procedure, shortened: as §1
Staphylococcus aureus [9] = assay: Antimicrobial activity against Staphylococcus aureus isolate NEQAS 4026 after 24 hrs by broth microdilution method; conditions: isolate NEQAS 4026, 24 h; procedure, shortened: as §2
Staphylococcus aureus [10] = assay: Antimicrobial activity against Staphylococcus aureus ATCC 29213 after 24 hrs by broth microdilution method; conditions: ATCC 29213, 24 h; procedure, shortened: as §2
Staphylococcus aureus [11] = assay: Antimicrobial activity against Staphylococcus aureus isolate 934335 after 24 hrs by broth microdilution method; conditions: isolate 934335, 24 h; procedure, shortened: as §2
Staphylococcus aureus [12] = assay: Antimicrobial activity against Staphylococcus aureus isolate OGA833 after 24 hrs by broth microdilution method; conditions: isolate OGA833, 24 h; procedure, shortened: as §2
Staphylococcus aureus [13] = assay: Antimicrobial activity against Staphylococcus aureus isolate CARTER 37 after 24 hrs by broth microdilution method; conditions: isolate CARTER 37, 24 h; procedure, shortened: as §1
Staphylococcus aureus [14] = assay: Antimicrobial activity against Staphylococcus aureus isolate CL 1033 after 24 hrs by broth microdilution method; conditions: isolate CL 1033, 24 h; procedure, shortened: as §2
Staphylococcus aureus [15] = assay: Antimicrobial activity against Staphylococcus aureus isolate MILES HALL after 24 hrs by broth microdilution method; procedure, shortened: as §1
Staphylococcus aureus [16] = assay: Antimicrobial activity against Staphylococcus aureus isolate 934334 after 24 hrs by broth microdilution method; conditions: isolate 934334, 24 h; procedure, shortened: as §2
Staphylococcus aureus [17] = assay: Antimicrobial activity against Staphylococcus aureus isolate 929035 after 24 hrs by broth microdilution method; conditions: isolate 929035, 24 h; procedure, shortened: as §2
Staphylococcus aureus [18] = assay: Antimicrobial activity against Staphylococcus aureus isolate CL 939 after 24 hrs by broth microdilution method; conditions: isolate CL 939, 24 h; procedure, shortened: as §1
Staphylococcus aureus [19] = assay: Antimicrobial activity against Staphylococcus aureus isolate 934387 after 24 hrs by broth microdilution method; conditions: isolate 934387, 24 h; procedure, shortened: as §1
Staphylococcus aureus [20] = assay: Antimicrobial activity against Staphylococcus aureus isolate RN1030 after 24 hrs by broth microdilution method; conditions: isolate RN1030, 24 h; procedure, shortened: as §1
Staphylococcus aureus [21] = assay: Antimicrobial activity against Staphylococcus aureus isolate MN 1255 after 24 hrs by broth microdilution method; conditions: isolate MN 1255, 24 h; procedure, shortened: as §2
Staphylococcus aureus [22] = assay: Antimicrobial activity against Staphylococcus aureus isolate CL 938 after 24 hrs by broth microdilution method; conditions: isolate CL 938, 24 h; procedure, shortened: as §2
Staphylococcus aureus [23] = assay: Antimicrobial activity against Staphylococcus aureus isolate F89 after 24 hrs by broth microdilution method; conditions: isolate F89, 24 h; procedure, shortened: as §2
Staphylococcus aureus [24] = assay: Antimicrobial activity against Staphylococcus aureus isolate RUSSELL after 24 hrs by broth microdilution method; procedure, shortened: as §1
Staphylococcus aureus [25] = assay: Antimicrobial activity against Staphylococcus aureus isolate Ealing 32 after 24 hrs by broth microdilution method; conditions: isolate Ealing 32, 24 h; procedure, shortened: as §2

C/C(=C\C(=O)OCCCCCCCCC(=O)O)C[C@@H]1OC[C@H](C[C@@H]2O[C@H]2[C@@H](C)[C@H](C)O)[C@@H](O)[C@H]1O [MUPIROCIN]
MIC (Staphylococcus aureus [1]): > 16 mg/L | MIC (Staphylococcus aureus [2]): > 16 mg/L | MIC (Staphylococcus aureus [3]): 0.25 mg/L (≈ 0.499 µM) | MIC (Staphylococcus aureus [4]): > 16 mg/L | MIC (Staphylococcus aureus [5]): 0.25 mg/L (≈ 0.499 µM) | MIC (Staphylococcus aureus [6]): 0.06 mg/L (≈ 0.12 µM) | MIC (Staphylococcus aureus [7]): 0.25 mg/L (≈ 0.499 µM) | MIC (Staphylococcus aureus [8]): 0.25 mg/L (≈ 0.499 µM) | MIC (Staphylococcus aureus [9]): > 16 mg/L | MIC (Staphylococcus aureus [10]): 0.25 mg/L (≈ 0.499 µM) | MIC (Staphylococcus aureus [11]): 0.25 mg/L (≈ 0.499 µM) | MIC (Staphylococcus aureus [12]): > 16 mg/L | MIC (Staphylococcus aureus [13]): > 16 mg/L | MIC (Staphylococcus aureus [14]): 0.25 mg/L (≈ 0.499 µM) | MIC (Staphylococcus aureus [15]): > 16 mg/L | MIC (Staphylococcus aureus [16]): 0.25 mg/L (≈ 0.499 µM) | MIC (Staphylococcus aureus [17]): 0.25 mg/L (≈ 0.499 µM) | MIC (Staphylococcus aureus [18]): 0.25 mg/L (≈ 0.499 µM) | MIC (Staphylococcus aureus [19]): 0.25 mg/L (≈ 0.499 µM) | MIC (Staphylococcus aureus [20]): 0.25 mg/L (≈ 0.499 µM) | MIC (Staphylococcus aureus [21]): 0.25 mg/L (≈ 0.499 µM) | MIC (Staphylococcus aureus [22]): 0.25 mg/L (≈ 0.499 µM) | MIC (Staphylococcus aureus [23]): > 16 mg/L | MIC (Staphylococcus aureus [24]): 0.25 mg/L (≈ 0.499 µM) | MIC (Staphylococcus aureus [25]): > 16 mg/L
